Test results taken from publication PMC8628544 (Developmental cell, 2021).
Read-outs that look alike come from different tables or passages of the source.

Legend:
[1] = system: human ESC-derived cardiomyocytes; test: Cardiomyocyte differentiation of hESCs; type: cell-based; settings: for gene expression in DKO cultures / fraction of TNNT2+ cells in DKO cultures: NR2F1/2 DKO
mouse LECs = type: cell-based
Procedure, shortened: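 LECs were isolated from collagenase D/dispase-digested mouse lymph nodes and grown overnight in semi-synthetic medium (DMEM, Hepes, 1% BSA, ITS-A, 1% FBS) with 1 µM sphingolipid-precursor-BSA. Deletion was induced with 0.5–1 µM 4-OH-TMX. Test compound-BSA (50–100 nM) or vehicle was added, with media renewed daily. At 24 h, cells were fixed and immunostained for NR2F2, Prox1 and […], then imaged by confocal microscopy.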

[2] = system: E10.5 embryo cultures of Sptlc2^f/f Cdh5^CreERT2 mice; test: Rescue experiments using ex-vivo embryo culture; parameters: species or system mouse; settings: 25 nM 1-deoxySO-BSA; 24 hours; 4-OH-TMX
Procedure, shortened: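 Embryos were cultured in DMEM-F12 with 15% KSR, N2, Glutamax and Pen-Strep. Medium held 1 µM 4-OH-TMX, 5 µM sphingolipid-precursor-BSA and 25 nM test compound-BSA; controls received vehicle-BSA instead. Culture ran in O2-flushed sealed 50 mL tubes on a roller at 37°C, 5% CO2, for 24 h.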

[3] = target: NR2F1(LBD)-GAL4(DBD) fusion protein (Mus musculus, UniProt Q60632); test: NR2F1; type: cell-based; settings: Figure S1C
Sequence of NR2F1(LBD)-GAL4(DBD) fusion protein (P04386 1-147 partner limits assumed, one chain of several): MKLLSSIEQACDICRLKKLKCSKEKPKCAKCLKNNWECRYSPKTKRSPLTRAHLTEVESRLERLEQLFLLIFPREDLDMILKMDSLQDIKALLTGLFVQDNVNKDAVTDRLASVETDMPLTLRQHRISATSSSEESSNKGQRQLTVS

HEK-293FT cells = test: Cell viability of HEK-293FT cells; type: cell-based, human; settings: 1 µM
NR2F2 [4] = test: NR2F2 reporter activity in HEK-293FT cells; type: cell-based; settings: 1 µM
Procedure, shortened: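 HEK-293FT cells plated at 5 x 10^4 per well the day before, then PEI-transfected in antibiotic-free DMEM with 1% FBS. Each well received reporter plasmid, NHR plasmid and a Renilla normalisation plasmid. 24 h after transfection, test compound-BSA complexes diluted in 1% FBS medium were added. Dual luciferase read-out.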

RARA LBD = target: T1, RARA LBD (Homo sapiens, UniProt P10276); test: Metabolite pull-down with FLAG-tagged control LBD and LC-MS; type: binding; settings: C18+ mode; 500 nM all-trans-retinoic acid in medium; p-value 0.01
T1 sequence (P10276 183-417 limits assumed): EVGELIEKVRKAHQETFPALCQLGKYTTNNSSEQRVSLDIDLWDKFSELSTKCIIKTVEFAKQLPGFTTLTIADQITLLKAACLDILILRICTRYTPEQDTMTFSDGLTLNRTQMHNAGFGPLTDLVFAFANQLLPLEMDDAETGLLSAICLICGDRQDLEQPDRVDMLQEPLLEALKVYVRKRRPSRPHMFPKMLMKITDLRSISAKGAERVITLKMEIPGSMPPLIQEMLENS

NR2F2 [5] = settings: at high concentrations; ref Kruse et al., 2008; cited from earlier work
NR2F1 LBD = target: T2, NR2F1 LBD (Mus musculus, UniProt Q60632); test: Metabolite pull-down / displacement with FLAG-tagged LBD and LC-MS; type: binding; settings: 500 nM retinoic acid in medium
T2 sequence (Q60632 183-422): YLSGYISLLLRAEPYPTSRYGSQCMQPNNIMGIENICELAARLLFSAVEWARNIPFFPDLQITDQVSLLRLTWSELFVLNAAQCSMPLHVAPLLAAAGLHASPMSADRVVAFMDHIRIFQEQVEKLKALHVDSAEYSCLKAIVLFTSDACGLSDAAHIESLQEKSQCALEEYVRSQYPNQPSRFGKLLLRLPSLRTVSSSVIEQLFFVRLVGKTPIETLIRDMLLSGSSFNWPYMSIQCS

NR2F1/2 = settings: read-out: Kd for NR2F1/2; ref Kruse et al., 2008; cited from earlier work
[6] = target: fluorescein-labeled SRC2-2 peptide; test: fluorescence polarisation
[7] = target: fluorescein-labeled SRC2-2 peptide; test: fluorescence polarisation; remark: listed apart in the source
[8] = target: fluorescein-labeled SRC2-2 peptide; test: fluorescence polarisation; remark: listed apart in the source
[9] = 1 µM from day 1, WT, day 6, bulk RNA-seq

CCC/C=C\CCCCCCCCCC[C@@H](O)[C@H](C)N [1-deoxySO-14Z, 1-deoxysphingosine (14Z)]
gene expression in DKO cultures [1]: minimally affected
fraction of TNNT2+ cells in DKO cultures ([1]; 1.5 µM from day 3): did not increase
number of viable cells in Sptlc2 deleted cultures (mouse LECs; 4OH-TMX, medium with D-erythroSO, Figure S3C): restored
other lymphatic endothelial markers (LYVE1 and NR2F2) (mouse LECs; within 24 hours after 4OH-TMX): no effects were observed
PROX1 levels in LECs (mouse LECs; within 24 hours after 4OH-TMX, versus vehicle): partially restored
cardiac development in embryo cultures [2]: partially rescued

CCCCCCCCCCCCC/C=C/[C@@H](O)[C@H](C)N [1-deoxysphingosine]
fraction of TNNT2+ cells in WT cultures ([1]; WT, 1.5 µM from day 3, FACS day 9): increased
number of genes decreased by >2-fold versus vehicle ([1]; WT, day 9): 464
number of genes increased by >2-fold versus vehicle ([1]; WT, day 9): 265

COc1ccc(O)c2ccccc12 [4-methoxy-1-naphthol]
activity of the NR2F1(LBD)-GAL4(DBD) fusion protein [3]: inhibited

CCCCCCCCCCCCC/C=C/[C@@H](O)[C@@H](N)CO [D-erythroSO, D-erythro-sphingosine]
gene expression in DKO cultures [1]: minimally affected
fraction of TNNT2+ cells in DKO cultures ([1]; 1.5 µM from day 3): did not increase

CCCCCCC(=O)CCCCCC/C=C/C[C@@H](O)[C@H](O)[C@@](N)(CO)C(=O)O [myriocin]
cell viability (HEK-293FT cells): without loss of cell viability
NR2F2 reporter activity (NR2F2 [4]): partially suppress
number of downregulated genes versus vehicle [1, 9]: 850
number of upregulated genes versus vehicle [1, 9]: 1121

CC1=C(/C=C/C(C)=C/C=C/C(C)=C/C(=O)O)C(C)(C)CCC1 [retinoic acid, all-trans retinoic acid]
enrichment in RARA but not NR2F1 samples (RARA LBD): 14.76 fold
agonist activity on NR2F2 (NR2F2 [5]): weak agonist
metabolites with exact masses detected in the NR2F1 samples (NR2F1 LBD): no such metabolites were detected
Kd (NR2F1/2): 26000 nM

NR2F1/2-LBD
Kd [6]: > 300 nM
Kd [7]: 68 nM
Kd [8]: > 300 nM
